Sampled rows, rich in hits. Any-hit rate of the full collection: about 3.8%.
GPR7 antag – GPR7 receptor antagonists, primary screen, cell-based, fluorescence, single concentration. Neuropeptides B/W receptor type 1 (Homo sapiens), P48145. GPR7-expressing cells, fluorescence antagonist assay. inhibition, % at 4.4 µM. 290,000 compounds, 1.1% hits. AID 1861, 2009; in the data active means inhibition above about 16%, passing the limit was not always enough;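 further: cells stimulated with the agonist NPW; 0% = agonist with vehicle and 100% = vehicle without agonist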
MPTP block – mitochondrial permeability transition pore inhibitors, primary screen, biochemical, isolated mouse mitochondria, absorbance; inhibition, % at 10 µM; 360,000 compounds, 1.4% hits; Ca2+ swelling absorbance, 30 min;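 active means inhibition of 50% or more, scaled per plate between neutral and stimulator controls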;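 further: 0% = DMSO wells given calcium and 100% = 1 mM EGTA wells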
OX1R antag-1 – antagonists of human orexin 1 receptor (OX1R). inhibition, % at 6.6 µM. AID 485270, 2010. OX1R-expressing cells, FRET antagonist read-out. 330,000 compounds, 1.8% hits; in the data active means inhibition mostly above about 38%, no sharp cut-off; inactive means mostly below about 40%;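 further: 0% = agonist challenge alone and 100% = reference antagonist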
Target sequence (O43613 whole entry, looked up): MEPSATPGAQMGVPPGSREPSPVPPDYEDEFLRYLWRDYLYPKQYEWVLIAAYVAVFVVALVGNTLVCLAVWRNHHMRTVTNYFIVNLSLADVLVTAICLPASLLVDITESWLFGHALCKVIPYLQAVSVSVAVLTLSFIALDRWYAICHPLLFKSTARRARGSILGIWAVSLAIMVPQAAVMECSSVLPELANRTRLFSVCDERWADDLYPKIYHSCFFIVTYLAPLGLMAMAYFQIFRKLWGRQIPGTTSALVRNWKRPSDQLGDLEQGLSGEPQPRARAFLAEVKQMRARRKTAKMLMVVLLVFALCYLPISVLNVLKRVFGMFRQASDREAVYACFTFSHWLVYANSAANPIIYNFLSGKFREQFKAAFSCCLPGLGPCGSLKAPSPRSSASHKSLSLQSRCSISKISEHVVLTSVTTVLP
OX1R antag-2 – OX1R (HCRTR1) antagonists, primary screen, fluorescence, CHO/OX1R cells, Fluo-8 calcium, orexin A; Fluo-8 calcium fluorescence; AID 434989, 2010; inhibition, % at 5 µM; 330,000 compounds, 0.43% hits;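 active means inhibition above its plate's threshold, mean inhibition of all tested compounds on the plate plus 3 SD, cut at about 37% in these data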;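 further: 0% = orexin A challenge wells and 100% = SB-334867-A antagonist wells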
CHO parental Ca – ATP-evoked calcium signal inhibitors, parental CHO, primary screen, counter-screen for OX1R antagonist project, cell-based, fluorescence, Fluo-8 calcium dye | parental CHO-K1, ATP-induced calcium, Fluo-8 fluorescence | 330,000 compounds, 0.63% hits | inhibition, % at 5.6 µM;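 active means inhibition above that plate's mean sample inhibition plus 3 SD, cut at about 26% in these data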;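 further: 0% = ATP-challenged DMSO wells and 100% = DMSO wells without ATP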
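Test system: untransfected parental CHO cell line; also added: ATP stimulus; dosing: 5.6 µM, single dose; signal: calcium-sensitive Fluo-8 fluorescence; measure: percent inhibition of ATP-evoked calcium rise, normalized to controls; benchmarks: low control ATP plus DMSO, high control DMSO only; replication: one well per compound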
* = called active by the depositor; . = not tested or not shown; ! = not confirmed by another sample.

SMILES | GPR7 antag | MPTP block | OX1R antag-1 | OX1R antag-2 | CHO parental Ca
CCc1nc2c(OCCC3CCCCC3)cccn2c1N(C)C(=O)c1ccccc1F | . | 0 | . | . | .
Cc1ccc(N(C(=O)CNC(=O)c2ccco2)C(C(=O)NC2CCCC2)c2ccncc2)cc1F (configuration not stated) | -2 | 1 | 18 | -30 | -12
CC(C)COP(=O)(OCC(C)C)C(Nc1ccccc1)c1ccc(F)cc1 (configuration not stated) | 18* | 1 | 17 | -22 | -51
NN1C(=O)/C(=C2/Sc3ccccc3N2CCCS(=O)(=O)O)SC1=S | 14 | 1 | 38* | 2 | 9
CC(C)(C)c1ccc(OCc2ccc(C(=O)Nc3cccnc3)o2)cc1 | -7 | 4 | 8 | 35 | 29*
C=CCn1c(SCC(=O)Nc2ccc3c(c2)OCO3)nnc1-c1ccccc1 | -10 | -2 | 47 | -22 | -14
CC(=O)c1ccc(OCC(O)CN2CCN(CC(O)COc3ccc(C(C)=O)cc3)CC2)cc1 (configuration not stated) | 13 | -6 | 19 | -28 | -11
C=CCc1cc(/C=C/c2nc(O)c([N+](=O)[O-])c(=O)[nH]2)cc(OC)c1O | -1 | 0 | 74 | -7 | 7
CCOc1ccc(CCNS(=O)(=O)c2c(C)nc3sccn3c2=O)cc1OCC | . | 0 | . | . | .
O=C1CC(N2CCN(S(=O)(=O)c3cccc(C(F)(F)F)c3)CC2)C(=O)N1Cc1ccccc1 (configuration not stated) | 25* | -7 | 16 | -8 | -12
CC1=NN(c2ccccc2)C(=O)/C1=C\C=C1/N(C)c2ccccc2C1(C)C | 15 | 6 | 24 | 42* | 28*
COc1ccccc1NC(=O)/C=C/c1ccc2c(c1)OCO2 | 12 | -2 | 27 | -13 | -15
CCCCCCCC(=O)NNC(=O)Cc1ccccc1 | -3 | -2 | -2 | -8 | -6
CCCn1c(=O)c(C(=O)NNS(=O)(=O)c2ccc(NC(=O)OC)cc2)c(O)c2ccccc21 | -2 | 0 | 13 | -11 | -4
Cc1ccc2nc3n(c(=O)c2c1)-c1cc2ccccc2cc1C(=O)NC3Cc1ccccc1 (configuration not stated) | . | 0 | . | . | .
COCCN(C)Cc1cn(-c2ccc(F)cc2F)nc1-c1ccccc1C | -11 | 0 | 7 | -9 | -20
CC(C)(C)c1ncc(S(=O)(=O)c2ccc(C(F)(F)F)cn2)c(N)n1 | -13 | 5 | 11 | -14 | -2
CC[n+]1c(C)sc2c3ccsc3ccc21 | 13 | 0 | -3 | 24 | 20
O=C1Nc2ccccc2C12Nc1ccccc1-c1nc3ccccc3n12 (configuration not stated) | 21* | -1 | 8 | -23 | -8
Cn1c(=O)c(C(=O)NNC(=O)c2ccccc2F)c(O)c2ccccc21 | -1 | 1 | 6 | -10 | 2
CCCCN(C(=O)c1c(C)noc1C)c1c(N)n(CCCC)c(=O)[nH]c1=O | . | 2 | 16 | -27 | -20
COc1ccc(C(=O)Nc2cc3c(cc2OC)CCCC3)cc1Br | -11 | 1 | 72* | 9 | 31*
Cc1ccc(C(=O)CSc2cc(C)nc(SCC(=O)c3ccccc3)n2)cc1 | -5 | 0 | 29 | -11 | 44*
O=C(CNC(=O)c1cc(Cl)cc([N+](=O)[O-])c1)OCC(=O)N1CCCCC1 | . | -1 | 41* | -6 | -17
Cc1ccc(-c2csc(NC(=O)Cn3cnc4c3c(=O)n(C)c(=O)n4C)n2)cc1C | -4 | 0 | 26 | -19 | -14
SMILES | GPR7 antag | MPTP block | OX1R antag-1 | OX1R antag-2 | CHO parental Ca
COc1ccccc1/C=N/NC(=O)c1cc2c(ccc3ccccc32)o1 | -15 | 0 | 65* | -1 | -18
O=C(c1sc2cc([N+](=O)[O-])ccc2c1Cl)N1CCOCC1 | 9 | 1 | 75* | -13 | -9
COc1ccccc1CNC(=O)COC(=O)/C=C/c1cccs1 | 19* | 3 | 11 | -8 | -6
CCOC(=O)N1CCC(NC(=O)CN2C(=O)C(CC)Oc3ccc(C)cc32)CC1 (configuration not stated) | -10 | 0 | 14 | -21 | -15
Cc1ccc(C(=O)c2c3ccc([N+](=O)[O-])cc3[n+]([O-])n2CCC(N)=O)cc1 | 2 | . | 62* | -6 | -7
CC(=O)Cc1nsc(NC(=O)c2ccc(-c3ccc(F)cc3)o2)n1 | 8 | -1 | 61* | 8 | -19
COCCn1c(C)cc(/C=C2/SC(=O)N(CC(=O)N3CCCC3)C2=O)c1C | 2 | -1 | 15 | -9 | -7
CCN(C(=O)Cn1cnc2cc([N+](=O)[O-])ccc2c1=O)C1CCS(=O)(=O)C1 (configuration not stated) | -14 | -4 | 63* | -14 | -3
Nn1c(SCC(=O)Nc2ccc(OC(F)F)cc2)nnc1-c1ccco1 | . | 0 | 19 | -20 | -13
Cc1ccc(C(=O)NNC(=S)NC(=O)c2ccccc2)cc1 | . | 16 | 20 | 57* | 34*
NC(c1ccccc1)c1csc(NC(=O)Nc2cccc(Cl)c2)n1 (configuration not stated) | . | 3 | . | . | .
COc1ccc(C)cc1NC(=O)COC(=O)c1c(C)nn(-c2ccccc2)c1C | . | 5 | 30* | 37 | -1
COc1ccc([N+](=O)[O-])cc1NC(=O)C(C)c1ccccc1 (configuration not stated) | -10 | 1 | 6 | -31 | -9
Cc1cc(C)c(S(=O)(=O)N2CCCCC2C(=O)O)c(C)c1 (configuration not stated) | -8 | 1 | 7 | 2 | -3
Cc1cc2c(N)cccc2nn1 | -7 | 7 | 39 | -20 | -11
Oc1ccccc1C=NNC(=S)NC1CC2C=CC1C2 (configuration not stated) | . | 27 | . | . | .
CN(C)/C=C/C1=CC(=O)CC(C)(C)C1 | 5 | -2 | 10 | -28 | -23
O=C(O)CN1C(=O)C2C3CC(C2C1=O)C1C(c2ccc(F)cc2)c2sc(=O)[nH]c2SC31 (configuration not stated) | -1 | 0 | 15 | -1 | -3
COc1ccccc1N1C(=O)c2cccc3c(C(=O)O)ccc(c23)C1=O | -2 | -1 | 38* | 0 | -2
Cn1ncc2c(N3CCC(Cc4ccccc4)CC3)ncnc21 | -11 | 13 | 58* | -6 | 15
COc1cc(/C=N/c2oc(C)c(C)c2C#N)cc(Br)c1O | -24 | 5 | 4 | 2 | -1
CC(=O)c1cccc(NC(=O)C(C)OC(=O)c2ccc(Br)o2)c1 (configuration not stated) | . | -2 | 0 | -3 | -14
FC(F)(F)c1ccccc1CN1CCN(C2CCCCCC2)CC1 | 20* | -1 | 10 | -30 | -15
C[C@H](NC(=O)c1ccco1)C(=O)OCC(=O)N1CC(=O)Nc2ccccc21 | . | -2 | 1 | -11 | -1
Cc1nnc(N/N=C/c2c(Cl)cccc2Cl)n1N | -2 | -1 | 61* | -15 | -5
CCc1nnc(NC(=O)CSc2nnc(C)c(=O)n2N)s1 | -13 | 0 | 8 | -1 | -2

High-throughput results as filed in PubChem.
